Values after ≈ are worked out from the molar mass of the structure shown.
Columns and labels:
[1] = test system: Mycobacterium tuberculosis; test: Antimycobacterial activity against multidrug-resistant Mycobacterium tuberculosis clinical isolate assessed as growth inhibition after 5 days by MTT assay; format: functional; settings: 120 h
Procedure, shortened: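 MTB inoculum made from 20–30-day slant growth in Tween 80/0.2% BSA, adjusted to McFarland No. 1, then diluted in 7H9GC broth (Middlebrook 7H9, glycerol, Casitone, OADC). Final inoculum about 1.2 × 10^6 CFU/mL. Compounds taken from DMSO stock to final 0.4–25 in broth, with a DMSO control. Plates run 5 days at 37 °C, then tetrazolium (MTT)–Tween 80 added for a further 24 h at 37 °C. Read-out is MIC.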

[2] = Selectivity index, ratio of IC50 for mouse J774.1 cells to MIC for multidrug-resistant Mycobacterium tuberculosis clinical isolate; format: functional
Procedure, shortened: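 Cytotoxicity: J774.1 macrophages in DMEM with 4 mM L-glutamine and 10% heat-inactivated FCS, seeded at 5 × 10^4/well, attached 48 h at 37 °C, 5% CO2. Exposed 48 h to 12.5–400.0 µM compound or vehicle. MTT at 0.1 mg/mL final for 3 h, formazan dissolved in DMSO/glycine buffer pH 10.5, A560 read. IC50 by linear regression, divided by the MIC against the same MTB strain.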

| SMILES | MIC [1] | Selectivity Index [2] |
| --- | --- | --- |
| Cc1c(/C=N/NC(=O)c2cccnc2)no[n+]1[O-] | > 101 µM |  |
| O=C(N/N=C/c1c(-c2ccccc2)no[n+]1[O-])c1cccnc1 | 20.2 µM (≈ 6.25 µg/mL) | 10 |
| O=C(N/N=C/c1ccc2no[n+]([O-])c2c1)c1cccnc1 | 22.1 µM (≈ 6.26 µg/mL) | 1.4 |
| Cc1c(/C=N/NC(=O)c2ccc3c(c2)OCO3)no[n+]1[O-] | > 86.2 µM |  |
| O=C(N/N=C/c1c(-c2ccccc2)no[n+]1[O-])c1ccc2c(c1)OCO2 | > 71 µM |  |
| O=C(N/N=C/c1ccc2no[n+]([O-])c2c1)c1ccc2c(c1)OCO2 | > 76.7 µM |  |
| Cc1nc2ccccn2c1C(=O)N/N=C/c1no[n+]([O-])c1C | > 83.3 µM |  |
| Cc1nc2ccccn2c1C(=O)N/N=C/c1c(-c2ccccc2)no[n+]1[O-] | 8.6 µM (≈ 3.12 µg/mL) | 6.5 |
| Cc1nc2ccccn2c1C(=O)N/N=C/c1ccc2no[n+]([O-])c2c1 | 38.6 µM (≈ 13 µg/mL) | 3.7 |
| Cc1[nH]cnc1C(=O)N/N=C/c1no[n+]([O-])c1C | > 100 µM |  |
| Cc1[nH]cnc1C(=O)N/N=C/c1c(-c2ccccc2)no[n+]1[O-] | > 80.1 µM |  |
| Cc1[nH]cnc1C(=O)N/N=C/c1ccc2no[n+]([O-])c2c1 | 21.9 µM (≈ 6.27 µg/mL) | 1.5 |
| Cc1c(/C=N/NC(=O)c2cnn(-c3ccccc3)c2)no[n+]1[O-] | > 80.1 µM |  |
| O=C(N/N=C/c1c(-c2ccccc2)no[n+]1[O-])c1cnn(-c2ccccc2)c1 | > 66.8 µM |  |
| O=C(N/N=C/c1ccc2no[n+]([O-])c2c1)c1cnn(-c2ccccc2)c1 | > 17.9 µM |  |
| COc1ccc(/C=N/NC(=O)c2no[n+]([O-])c2C)cc1O | > 85.6 µM |  |
| COc1cc(/C=N/NC(=O)c2no[n+]([O-])c2C)ccc1O | > 85.6 µM |  |
| Cc1c(/C=N/NC(=O)c2no[n+]([O-])c2C)no[n+]1[O-] | > 93.6 µM |  |
| Cc1c(C(=O)N/N=C/c2c(-c3ccccc3)no[n+]2[O-])no[n+]1[O-] | > 75.8 µM |  |
| Cc1c(C(=O)N/N=C/c2ccc3no[n+]([O-])c3c2)no[n+]1[O-] | 82.2 µM (≈ 25 µg/mL) |  |
| Cc1c(C(=O)N/N=C/c2ccc(N(C)C)cc2)no[n+]1[O-] | > 86.5 µM |  |

| SMILES | MIC [1] | Selectivity Index [2] |
| --- | --- | --- |
| Cc1c(C(=O)N/N=C/c2ccc(Br)cc2)no[n+]1[O-] | > 74 µM |  |
| Cc1c(C(=O)N/N=C/c2ccco2)no[n+]1[O-] | > 106 µM |  |
| Cc1c(C(=O)N/N=C/c2ccc([N+](=O)[O-])s2)no[n+]1[O-] | 42.1 µM (≈ 12.5 µg/mL) |  |
| Cc1c(C(=O)N/N=C/c2ccc([N+](=O)[O-])o2)no[n+]1[O-] | 44.5 µM (≈ 12.5 µg/mL) |  |
| Cc1c(C(=O)N/N=C/c2ccccc2O)no[n+]1[O-] | > 95.4 µM |  |
| COc1ccc(/C=N/NC(=O)c2no[n+]([O-])c2C)cc1OC | > 81.6 µM |  |
| Cc1c(C(=O)N/N=C/c2ccc3c(c2)OCO3)no[n+]1[O-] | > 86.2 µM |  |
| Cc1c(C(=O)N/N=C/c2ccc(C(=O)O)cc2)no[n+]1[O-] | > 86.2 µM |  |
| Cc1c(C(=O)N/N=C/c2ccc(C(F)(F)F)cc2)no[n+]1[O-] | > 79.6 µM |  |
| O=C(N/N=C/c1ccc2nonc2c1)c1cccnc1 | 46.8 µM (≈ 12.5 µg/mL) | 5 |
| Cc1c(/C=N/NC(=O)c2ccncc2)no[n+]1[O-] | > 25.4 µM |  |
| O=C(N/N=C/c1ccc2nonc2c1)c1ccncc1 | > 93.6 µM |  |
| CC(=O)Nc1ccc(/C=N/NC(=O)c2no[n+]([O-])c2C)cc1 | > 82.5 µM |  |
| Cc1c(C(=O)N/N=C/c2ccc([N+](=O)[O-])cc2)no[n+]1[O-] | > 85.9 µM |  |
| Cc1c(C(=O)N/N=C/c2ccccc2)no[n+]1[O-] | > 102 µM |  |
| Cc1c(C(=O)N/N=C/c2cccc(O)c2)no[n+]1[O-] | > 95.4 µM |  |
| COc1cc(/C=N/NC(=O)c2no[n+]([O-])c2C)cc(OC)c1OC | > 74.4 µM |  |
| Cc1c(C(=O)N/N=C/c2ccccn2)no[n+]1[O-] | > 101 µM |  |
| O=C(N/N=C/c1ccc2no[n+]([O-])c2c1)c1ccncc1 | 11 µM (≈ 3.12 µg/mL) | 12 |
| O=C(N/N=C/c1c(-c2ccccc2)no[n+]1[O-])c1ccncc1 | 10.1 µM (≈ 3.12 µg/mL) | >40 |
| NNC(=O)c1ccncc1 [ISONIAZID] | 45.6 µM (≈ 6.25 µg/mL) | >9 |

From ChEMBL document CHEMBL2331334, “Hybrid furoxanyl N-acylhydrazone derivatives as hits for the development of neglected diseases drug candidates” (Eur J Med Chem, 2013)
